Among the data in ChEMBL document CHEMBL5532692, “Structure-based virtual screening of unbiased and RNA-focused libraries to identify new ligands for the HCV IRES model system” (RSC Med Chem, 2024) are Kd, EC50 and Activity values, retold here.

Molecules are shown by their SMILES. pEC50, pKd: −log10 of the molar value. Bounds are passed on as bounds.

By pKd is commonly meant the negative decadic logarithm of the Kd, by convention in mol/L. For orientation: pEC50 means the EC50 on a negative log10 scale, so that one unit is a factor of ten.

Assay [1] concerns the target Internal ribosome entry site (IRES). The experiment in a line: Binding affinity to HCV IRES subdomain IIa RNA assessed as dissociation constant by MST assay. The class given is nucleic-acid assay, Hepacivirus hominis. In outline:
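Same two-stranded IIa RNA, Cy5-labelled, annealed at 75 °C then cooled to room temperature for at least 20 min in 10 mM HEPES pH 7.0, 2 mM MgCl2. Used at 30 nM with compound from 1 mM (or 316/100 μM if solubility-limited) to 0.01 μM in 3.16-fold steps, 2% DMSO final. Thermophoresis read after 18 s laser on-time. KD from triplicates.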

Assay [2] has the same target. The experiment in a line: Binding affinity to HCV IRES subdomain IIa RNA assessed as reduction in FRET signal by FRET assay. The class given is nucleic-acid assay, Hepacivirus hominis. In short, it runs like this:
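Two-stranded HCV IRES IIa RNA, 5'-Cy3 on one strand and 5'-Cy5 on the other, annealed at 75 °C then cooled to room temperature for at least 20 min in 10 mM HEPES pH 7.0, 2 mM MgCl2. RNA at 100 nM with compound; excitation 480 nm, Cy5 emission 670 nm. Dose–response 1 mM to 100 nM in 3.16-fold steps, 2% DMSO final. EC50 from at least triplicates.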

The subject of assay [3] is Internal ribosome entry site (IRES). Kind of assay: Binding affinity to HCV IRES subdomain IIa RNA. The conditions noted are these: Hepacivirus hominis; dose 0.001-1000 µM.

As for `NC1=NC(c2cn[nH]c2-c2cccc(O)c2)n2c(nc3ccccc32)N1` (stereo unspecified), in assay [1], the pKd is at most 4.00. Besides, the pEC50 in assay [2] was at most 3.00.
In the case of `N=C(N)NC(=O)c1nc(Cl)c(N)nc1N` [AMILORIDE], the pKd in assay [1] was at most 4.00.
Turning to `NC1=Nc2nc3ccccc3n2C(C2CC2)N1` (stereo unspecified), the Activity entry in assay [3] is “Dose-Dependent Effect”.
In the case of `CNC(=N)Nc1nc(C)c2ccc(OC)cc2n1`, in assay [1], the pKd was 4.06.
As for `NC1=NC(c2ccccc2)n2c(nc3ccccc32)N1` (stereo unspecified), the Activity result in assay [3] was “Dose-Dependent Effect”.
Consider `CC(C)NCC(O)COc1ccc2[nH]cc(CCN)c2c1` (stereo unspecified), for which, in assay [1], the pKd is 3.87.
Same read-out and setting: as for `COc1ccc2c(C)nc(NC(=N)N)nc2c1`, the figure is 3.87.
Take `COc1cccc(C2NC(N)=Nc3nc4ccccc4n32)c1` (stereo unspecified): the Activity result in assay [3] is “Dose-Dependent Effect”.
Turning to `Nc1cc(-c2ccc3[nH]ncc3c2)c2cc[nH]c2n1`, the pKd in assay [1] was at most 4.30.
Still for that read-out and setting: as for `CCOc1ccc2c(C)nc(NC(=N)N)nc2c1`, the figure is 3.72.
